Experimental findings from ChEMBL document CHEMBL1156736, “Multidentate small-molecule inhibitors of vaccinia H1-related (VHR) phosphatase decrease proliferation of cervix cancer cells” (J Med Chem, 2009) are described below.

For experiment [1], the system named is HeLa. The experiment in a line: Antiproliferative activity against human HeLa cells at 20 uM after 24 hrs by [3H]thymidine incorporation assay relative to control. The class given is functional. In short, it runs like this:
(§1)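 5×10^4 cells in DMEM complete medium exposed 24 h to 20 μM inhibitor or DMSO vehicle; [3H]thymidine ([…]) added for final 4 h, cells harvested onto glass fiber filters, radioactivity by scintillation counting; expressed relative to DMSO control; mean ± SD of three independent experiments.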

For experiment [2], the system named is Ca-Ski. The experiment in a line: Antiproliferative activity against human CaSki cells at 20 uM after 24 hrs by [3H]thymidine incorporation assay relative to control. The experiment is classed as functional. In short, it runs like this:
as §1

Experiment [3] concerns HeLa. The experiment in a line: Antiproliferative activity against human HeLa cells at 20 uM after 24 hrs by Trypan blue assay. The experiment is classed as functional. In short, it runs like this: (§2)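 10^5 cells (HeLa in DMEM/10% FCS; primary normal keratinocytes from hysterectomy tissue, trypsin-EDTA dispersed, in K-SFM with EGF, pituitary hormone) treated 24 h with 20 μM inhibitor or DMSO; trypsinized and counted with trypan blue in a counting chamber; cell numbers as percentage of DMSO control; mean ± SD, three independent experiments.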

In experiment [4] the target is T1, M-phase inducer phosphatase 1 (Homo sapiens, UniProt P30304).
T1 sequence (P30304 whole entry): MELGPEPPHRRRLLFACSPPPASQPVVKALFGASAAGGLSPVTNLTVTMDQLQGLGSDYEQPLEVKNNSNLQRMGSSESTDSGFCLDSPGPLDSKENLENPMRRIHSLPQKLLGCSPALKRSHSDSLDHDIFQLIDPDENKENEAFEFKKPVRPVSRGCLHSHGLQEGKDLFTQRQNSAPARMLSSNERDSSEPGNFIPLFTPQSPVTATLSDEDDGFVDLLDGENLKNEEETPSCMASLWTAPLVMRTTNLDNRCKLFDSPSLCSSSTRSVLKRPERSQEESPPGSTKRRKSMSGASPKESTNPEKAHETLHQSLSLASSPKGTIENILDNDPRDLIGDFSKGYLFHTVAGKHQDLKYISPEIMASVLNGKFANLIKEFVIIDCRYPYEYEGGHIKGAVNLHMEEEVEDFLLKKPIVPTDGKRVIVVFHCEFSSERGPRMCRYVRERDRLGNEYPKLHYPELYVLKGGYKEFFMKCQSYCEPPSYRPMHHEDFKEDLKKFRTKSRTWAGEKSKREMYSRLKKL
The experiment in a line: Inhibition of recombinant Cdc25a.

The subject of experiment [5] is Keratinocyte. The experiment in a line: Cytotoxicity against human keratinocytes at 20 uM after 24 hrs by Trypan blue assay. The class given is functional, cell-based. In short, it runs like this:
as §2

The target in experiment [6] is T2, Tyrosine-protein phosphatase non-receptor type 7 (Homo sapiens, UniProt P35236).
T2 sequence (P35236 whole entry): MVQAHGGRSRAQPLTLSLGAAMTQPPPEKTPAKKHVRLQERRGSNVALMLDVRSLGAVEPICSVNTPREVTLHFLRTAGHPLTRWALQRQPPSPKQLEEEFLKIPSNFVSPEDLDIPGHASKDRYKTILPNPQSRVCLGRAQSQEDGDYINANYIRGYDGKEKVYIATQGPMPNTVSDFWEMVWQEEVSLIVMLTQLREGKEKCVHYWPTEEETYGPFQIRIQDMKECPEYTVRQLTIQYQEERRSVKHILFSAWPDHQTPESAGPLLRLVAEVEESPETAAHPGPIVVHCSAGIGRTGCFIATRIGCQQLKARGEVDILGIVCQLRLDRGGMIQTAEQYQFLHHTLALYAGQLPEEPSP
The experiment in a line: Inhibition of recombinant HePTP.

For experiment [7], the system named is HeLa. The experiment in a line: Induction of apoptosis in human HeLa cells assessed as apoptotic cells at 20 uM after 24 hrs by annexin V/propidium iodide based flow cytometry. The class given is functional, cell-based. In short, it runs like this: (§3)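 10^5 cells in DMEM/10% FCS incubated 24 h with 20 μM inhibitor or DMSO, trypsinized; half of cells stained with AnnexinV-FITC and propidium iodide, analysed by flow cytometry; live cells taken as AnnexinV- and PI-negative; mean ± SD from three independent experiments.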
In general terms: In flow cytometry, cells or beads pass a laser one at a time.

Experiment [8] concerns the target T3, Dual specificity protein phosphatase 1 (Homo sapiens, UniProt P28562).
T3 sequence (P28562 whole entry): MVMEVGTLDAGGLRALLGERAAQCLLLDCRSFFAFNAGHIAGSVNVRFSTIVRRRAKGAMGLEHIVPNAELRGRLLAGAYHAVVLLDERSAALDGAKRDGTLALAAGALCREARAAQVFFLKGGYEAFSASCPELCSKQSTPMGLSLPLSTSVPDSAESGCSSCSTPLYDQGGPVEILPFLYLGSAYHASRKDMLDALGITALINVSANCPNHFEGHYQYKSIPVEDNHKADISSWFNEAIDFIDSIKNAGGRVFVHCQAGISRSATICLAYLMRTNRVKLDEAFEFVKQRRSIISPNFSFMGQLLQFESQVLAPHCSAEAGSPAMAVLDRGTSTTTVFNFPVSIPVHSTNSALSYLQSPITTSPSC
The experiment in a line: Inhibition of recombinant MKP1.

Experiment [9] has as its system Ca-Ski. The experiment in a line: Induction of apoptosis in human CaSki cells assessed as apoptotic cells at 20 uM after 24 hrs by annexin V/propidium iodide based flow cytometry. The class given is functional, cell-based. In short, it runs like this: as §3
For experiment [10], the target named is Dual specificity protein phosphatase 3 (Homo sapiens, UniProt P51452). The experiment in a line: Inhibition of recombinant vaccina H1-related phosphatase.
Sequence of Dual specificity protein phosphatase 3 (P51452 whole entry): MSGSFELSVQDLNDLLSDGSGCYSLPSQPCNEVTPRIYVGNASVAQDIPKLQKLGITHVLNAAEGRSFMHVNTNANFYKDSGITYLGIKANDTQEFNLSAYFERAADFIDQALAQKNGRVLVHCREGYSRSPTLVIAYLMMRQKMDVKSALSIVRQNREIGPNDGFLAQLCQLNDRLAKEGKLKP
The target in experiment [11] is T4, Receptor-type tyrosine-protein phosphatase C (Homo sapiens, UniProt P08575).
T4 sequence (P08575 whole entry): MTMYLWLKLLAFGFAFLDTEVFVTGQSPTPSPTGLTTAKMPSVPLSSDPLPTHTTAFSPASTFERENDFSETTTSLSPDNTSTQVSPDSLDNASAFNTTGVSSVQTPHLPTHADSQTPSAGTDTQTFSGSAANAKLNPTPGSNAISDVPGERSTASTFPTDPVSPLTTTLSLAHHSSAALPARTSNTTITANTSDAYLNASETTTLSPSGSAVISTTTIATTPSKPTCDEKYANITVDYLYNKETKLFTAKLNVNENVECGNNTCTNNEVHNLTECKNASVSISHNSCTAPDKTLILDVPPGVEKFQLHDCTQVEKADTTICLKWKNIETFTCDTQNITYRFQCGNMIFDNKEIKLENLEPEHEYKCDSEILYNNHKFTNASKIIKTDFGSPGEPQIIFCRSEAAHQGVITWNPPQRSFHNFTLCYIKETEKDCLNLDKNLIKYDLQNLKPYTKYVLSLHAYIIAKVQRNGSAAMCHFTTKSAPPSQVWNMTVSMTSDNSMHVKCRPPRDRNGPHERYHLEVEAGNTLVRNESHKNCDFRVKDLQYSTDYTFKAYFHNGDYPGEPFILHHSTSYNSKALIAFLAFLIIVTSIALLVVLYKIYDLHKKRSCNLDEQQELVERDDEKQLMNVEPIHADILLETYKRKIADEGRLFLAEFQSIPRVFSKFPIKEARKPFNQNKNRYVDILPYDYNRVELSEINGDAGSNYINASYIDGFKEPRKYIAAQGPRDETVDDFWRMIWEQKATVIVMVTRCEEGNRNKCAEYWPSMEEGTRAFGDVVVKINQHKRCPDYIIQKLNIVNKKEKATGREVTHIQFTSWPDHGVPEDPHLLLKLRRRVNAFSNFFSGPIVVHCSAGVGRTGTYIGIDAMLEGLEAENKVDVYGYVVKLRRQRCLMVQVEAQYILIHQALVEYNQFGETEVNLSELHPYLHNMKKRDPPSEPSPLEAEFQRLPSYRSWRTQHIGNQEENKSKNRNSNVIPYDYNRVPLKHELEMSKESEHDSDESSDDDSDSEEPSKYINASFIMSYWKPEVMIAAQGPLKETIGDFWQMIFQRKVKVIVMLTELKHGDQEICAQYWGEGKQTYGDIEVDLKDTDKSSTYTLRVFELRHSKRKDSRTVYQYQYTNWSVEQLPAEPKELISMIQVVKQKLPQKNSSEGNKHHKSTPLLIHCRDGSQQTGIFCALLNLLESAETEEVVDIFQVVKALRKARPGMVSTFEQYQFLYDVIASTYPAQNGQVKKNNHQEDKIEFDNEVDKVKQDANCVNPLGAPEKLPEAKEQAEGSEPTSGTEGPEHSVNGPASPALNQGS
The experiment in a line: Inhibition of recombinant CD45.

Experiment [12] deals with T5, Tyrosine-protein phosphatase non-receptor type 1 (Homo sapiens, UniProt P18031).
T5 sequence (P18031 whole entry): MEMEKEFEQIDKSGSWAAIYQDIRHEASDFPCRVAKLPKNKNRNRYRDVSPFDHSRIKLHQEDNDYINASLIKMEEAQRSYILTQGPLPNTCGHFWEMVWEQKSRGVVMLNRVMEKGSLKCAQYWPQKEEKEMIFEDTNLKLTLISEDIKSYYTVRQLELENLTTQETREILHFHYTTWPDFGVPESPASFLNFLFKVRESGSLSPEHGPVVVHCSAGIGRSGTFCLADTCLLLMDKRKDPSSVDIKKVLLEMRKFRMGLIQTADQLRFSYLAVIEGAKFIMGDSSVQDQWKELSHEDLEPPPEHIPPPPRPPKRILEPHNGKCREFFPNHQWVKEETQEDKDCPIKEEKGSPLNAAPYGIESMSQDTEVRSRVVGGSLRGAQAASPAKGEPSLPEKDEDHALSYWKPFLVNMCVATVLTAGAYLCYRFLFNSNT
The experiment in a line: Inhibition of recombinant PTP1B.

What is called IC50 is the point on the concentration scale where inhibition reaches its midpoint.

Activity calls are given as the source filed them. The calls are words filed in the database; no cut-off is given here. Where only a bound is given, the exact number is not on record here.

Regarding `O=C1/C(=C/c2cn(-c3ccccc3)nc2-c2ccc(OCc3ccc(Cl)cc3)cc2)SC(=S)N1CCS(=O)(=O)O`, the Activity entry in experiment [1] is “<=30%”; in experiment [2], over 50%; in experiment [5], “Not toxic”. The result in [3] was Active. Moreover, in [4], the IC50 was found to be 2400 nM.
Consider `O=C1/C(=C/c2cn(-c3ccccc3)nc2-c2ccc(OCc3ccccc3Cl)cc2)SC(=S)N1CCS(=O)(=O)O`, for which the IC50 in experiment [6] came to 1200 nM; in experiment [8], 470 nM; in experiment [4], 3400 nM; in experiment [10] it was 71 nM; in [11] it was 300 nM; in [12], 590 nM. The Activity result in [1] is “<=30%”; in experiment [2], over 50%. The outcome in [7] and in experiment [9] was inactive. The outcome in experiment [3] was Active.
